Laboratory results as given in ChEMBL document CHEMBL1152796, “Azole antimicrobial pharmacophore-based tetrazoles: synthesis and biological evaluation as potential antimicrobial and anticonvulsant agents” (Bioorg Med Chem, 2009).
≈ marks a conversion by molar mass, not a printed value. Calls of active or inactive are those of the source. The calls are words filed in the database; no cut-off is given here.

Columns and labels:
Candida albicans [1] = assay: Antifungal activity against Candida albicans isolate after 72 hrs by twofold serial dilution method; format: functional
Aspergillus fumigatus [2] = assay: Antifungal activity against Aspergillus fumigatus isolate after 72 hrs by twofold serial dilution method; format: functional
Staphylococcus aureus [3] = assay: Antibacterial activity against Staphylococcus aureus ATCC 6538 after 24 to 48 hrs by twofold serial dilution method; format: functional
Method in brief: (§1)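 Broth microdilution in Müller–Hinton broth. DMSO stocks at 800 were diluted twofold from 400 down to 6.25. Wells received 10^6 CFU/mL bacterial suspension and were incubated at 36 °C for 24–48 h, with controls. MIC was read per well. Duplicate assays; run only for compounds giving inhibition zones ≥14 mm.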

Bacillus subtilis [4] = assay: Antibacterial activity against Bacillus subtilis NRRL B-14819 after 24 to 48 hrs by twofold serial dilution method; format: functional; method in brief: as §1
Micrococcus luteus [5] = assay: Antibacterial activity against Micrococcus luteus ATCC 21881 after 24 to 48 hrs by twofold serial dilution method; format: functional; method in brief: as §1
Escherichia coli [6] = assay: Antibacterial activity against Escherichia coli ATCC 25922 after 24 to 48 hrs by twofold serial dilution method; format: functional; method in brief: as §1
Pseudomonas aeruginosa [7] = assay: Antibacterial activity against Pseudomonas aeruginosa ATCC 27853 after 24 to 48 hrs by twofold serial dilution method; format: functional; method in brief: as §1
Klebsiella pneumoniae [8] = assay: Antibacterial activity against Klebsiella pneumoniae isolate after 24 to 48 hrs by twofold serial dilution method; format: functional; method in brief: as §1
Candida tropicalis = assay: Antifungal activity against Candida tropicalis isolate after 72 hrs by twofold serial dilution method; format: functional, organism-based
Pichia kudriavzevii = assay: Antifungal activity against Candida krusei isolate after 72 hrs by twofold serial dilution method; format: functional, organism-based
Aspergillus niger = assay: Antifungal activity against Aspergillus niger isolate after 72 hrs by twofold serial dilution method; format: functional, organism-based
Trichophyton rubrum = assay: Antifungal activity against Trichophyton rubrum isolate after 72 hrs by twofold serial dilution method; format: functional, organism-based
Staphylococcus aureus [9] = assay: Antibacterial activity against Staphylococcus aureus ATCC 6538 at 1 mg/mL after 24 hrs by agar diffusion method; format: functional; conditions: ATCC 6538, 24 h, read-out: Diameter of inhibition zone
Method in brief: (§2)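 Agar disc diffusion: 5 mm sterile paper discs soaked in 1 mg/mL test solution in DMSO were placed on agar seeded with the organism, in triplicate, with a DMSO-only control. Bacterial plates were incubated at 37 °C for 24 h and fungal plates for 7 days. Read-out was the average inhibition-zone diameter in mm. Fungi were clinical isolates.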

Bacillus subtilis [10] = assay: Antibacterial activity against Bacillus subtilis NRRL B-14819 at 1 mg/mL after 24 hrs by agar diffusion method; format: functional; conditions: read-out: Diameter of inhibition zone; method in brief: as §2
Micrococcus luteus [11] = assay: Antibacterial activity against Micrococcus luteus ATCC 21881 at 1 mg/mL after 24 hrs by agar diffusion method; format: functional; conditions: ATCC 21881, 24 h, read-out: Diameter of inhibition zone; method in brief: as §2
Escherichia coli [12] = assay: Antibacterial activity against Escherichia coli ATCC 25922 at 1 mg/mL after 24 hrs by agar diffusion method; format: functional; conditions: ATCC 25922, 24 h, read-out: Diameter of inhibition zone; method in brief: as §2
Pseudomonas aeruginosa [13] = assay: Antibacterial activity against Pseudomonas aeruginosa ATCC 27853 at 1 mg/mL after 24 hrs by agar diffusion method; format: functional; conditions: ATCC 27853, 24 h, read-out: Diameter of inhibition zone; method in brief: as §2
Klebsiella pneumoniae [14] = assay: Antibacterial activity against Klebsiella pneumoniae isolate at 1 mg/mL after 24 hrs by agar diffusion method; format: functional; conditions: read-out: Diameter of inhibition zone; method in brief: as §2
Candida albicans [15] = assay: Antifungal activity against Candida albicans isolate at 1 mg/mL after 7 days by twofold serial dilution method; format: functional; conditions: 168 h, read-out: Diameter of inhibition zone
Aspergillus fumigatus [16] = assay: Antifungal activity against Aspergillus fumigatus isolate at 1 mg/mL after 7 days by agar diffusion method; format: functional; conditions: 168 h, read-out: Diameter of inhibition zone; method in brief: as §2
Mus musculus [17] = assay: Anticonvulsant activity in Wister albino mouse assessed as protection against subcutaneous metrazole-induced seizures at 100 mg/kg, ip administered 30 mins before metrazole challenge measured after 30 mins; format: functional; conditions: route intraperitoneal
Method in brief: (§3)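 Wistar albino mice, either sex, 25–30 g, 3 months old, in groups of six. Compounds in DMSO were given ip at 30, 100 or 300 mg/kg; vehicle-only controls. After 30 min, metrazole 100 mg/kg in DMSO was injected sc at the posterior midline. Protection meant absence of any clonic spasm lasting ≥5 s; scored as protected/tested.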

Mus musculus [18] = assay: Anticonvulsant activity in Wister albino mouse assessed as protection against maximal electroshock-induced seizures at 100 mg/kg, ip administered 30 mins before metrazole challenge measured after 30 mins; format: functional; conditions: route intraperitoneal
Mus musculus [19] = assay: Anticonvulsant activity in Wister albino mouse assessed as protection against subcutaneous metrazole-induced seizures at 30 mg/kg, ip administered 30 mins before metrazole challenge measured after 30 mins; format: functional; method in brief: as §3
Mus musculus [20] = assay: Anticonvulsant activity in Wister albino mouse assessed as protection against subcutaneous metrazole-induced seizures at 300 mg/kg, ip administered 30 mins before metrazole challenge measured after 30 mins; format: functional; method in brief: as §3
Mus musculus [21] = assay: Anticonvulsant activity in Wister albino mouse assessed as protection against maximal electroshock-induced seizures at 300 mg/kg, ip administered 30 mins before metrazole challenge measured after 30 mins; format: functional; conditions: route intraperitoneal

| Structure (SMILES) | MIC (Candida albicans [1]) [µg/mL] | MIC (Aspergillus fumigatus [2]) [µg/mL] | MIC (Staphylococcus aureus [3]) [µg/mL] | MIC (Bacillus subtilis [4]) [µg/mL] | MIC (Micrococcus luteus [5]) [µg/mL] | MIC (Escherichia coli [6]) [µg/mL] | MIC (Pseudomonas aeruginosa [7]) [µg/mL] | MIC (Klebsiella pneumoniae [8]) [µg/mL] | Activity (Candida tropicalis) | Activity (Pichia kudriavzevii) | Activity (Aspergillus niger) | Activity (Trichophyton rubrum) | zone of inhibition at 1000 µg/mL (Staphylococcus aureus [9]) [mm] | zone of inhibition at 1000 µg/mL (Bacillus subtilis [10]) [mm] | zone of inhibition at 1000 µg/mL (Micrococcus luteus [11]) [mm] | zone of inhibition at 1000 µg/mL (Escherichia coli [12]) [mm] | zone of inhibition at 1000 µg/mL (Pseudomonas aeruginosa [13]) [mm] | zone of inhibition at 1000 µg/mL (Klebsiella pneumoniae [14]) [mm] | zone of inhibition at 1000 µg/mL (Candida albicans [15]) [mm] | zone of inhibition at 1000 µg/mL (Aspergillus fumigatus [16]) [mm] | also measured |
| --- | --- | --- | --- | --- | --- | --- | --- | --- | --- | --- | --- | --- | --- | --- | --- | --- | --- | --- | --- | --- | --- |
| Sc1nnc(COC(Cn2nnnc2Cc2ccccc2)c2ccc(Cl)cc2)o1 (stereo not drawn) | 100 (≈ 233 µM) | ≥ 200 | 50 (≈ 117 µM) | 100 (≈ 233 µM) | 100 (≈ 233 µM) | ≥ 200 | ≥ 200 | ≥ 200 | inactive | inactive | inactive | inactive | ≥ 14 | ≥ 14 | ≥ 14 | ≥ 14 | ≥ 14 | ≥ 14 | ≥ 14 | ≥ 14 |  |
| Clc1ccc(C2Cn3nnnc3Cc3ccccc32)cc1 (stereo not drawn) | ≥ 200 | 25 (≈ 84.2 µM) | 50 (≈ 168 µM) | ≥ 200 | ≥ 200 | 50 (≈ 168 µM) | ≥ 200 | ≥ 200 | inactive | inactive | inactive | inactive | ≥ 14 | ≥ 14 | ≥ 14 | ≥ 14 | ≥ 14 | ≥ 14 | ≥ 14 | ≥ 14 | Activity (Mus musculus [17]): 0%; Activity (Mus musculus [18]): 33% |
| O=C(Cn1nnnc1Cc1ccccc1)c1ccc(Cl)cc1 |  |  |  |  |  |  |  |  |  |  |  |  |  |  |  |  |  |  |  |  | Activity (Mus musculus [19]): 0%; Activity (Mus musculus [17]): 50%; Activity (Mus musculus [20]): 0%; Activity (Mus musculus [18]): 50%; Activity (Mus musculus [21]): 0% |
| O=C(COC(Cn1nnc(-c2ccccc2)n1)c1ccc(Cl)cc1)NNC(=S)Nc1ccccc1 (stereo not drawn) |  |  | 50 (≈ 98.4 µM) | 100 (≈ 197 µM) | ≥ 200 | ≥ 200 | ≥ 200 | ≥ 200 | inactive | inactive | inactive | inactive | ≥ 14 | ≥ 14 | ≥ 14 | ≥ 14 | ≥ 14 | ≥ 14 | ≥ 14 | ≥ 14 | Activity (Mus musculus [19]): 0%; Activity (Mus musculus [17]): 80%; Activity (Mus musculus [20]): 0%; Activity (Mus musculus [18]): 67% |

Further lines, with some results ahead:

| MIC (Candida albicans [1]) [µg/mL] | MIC (Aspergillus fumigatus [2]) [µg/mL] | MIC (Staphylococcus aureus [3]) [µg/mL] | MIC (Bacillus subtilis [4]) [µg/mL] | MIC (Micrococcus luteus [5]) [µg/mL] | MIC (Escherichia coli [6]) [µg/mL] | MIC (Pseudomonas aeruginosa [7]) [µg/mL] | MIC (Klebsiella pneumoniae [8]) [µg/mL] | Structure (SMILES) | Activity (Candida tropicalis) | Activity (Pichia kudriavzevii) | Activity (Aspergillus niger) | Activity (Trichophyton rubrum) | zone of inhibition at 1000 µg/mL (Staphylococcus aureus [9]) [mm] | zone of inhibition at 1000 µg/mL (Bacillus subtilis [10]) [mm] | zone of inhibition at 1000 µg/mL (Micrococcus luteus [11]) [mm] | zone of inhibition at 1000 µg/mL (Escherichia coli [12]) [mm] | zone of inhibition at 1000 µg/mL (Pseudomonas aeruginosa [13]) [mm] | zone of inhibition at 1000 µg/mL (Klebsiella pneumoniae [14]) [mm] | zone of inhibition at 1000 µg/mL (Candida albicans [15]) [mm] | zone of inhibition at 1000 µg/mL (Aspergillus fumigatus [16]) [mm] | also measured |
| --- | --- | --- | --- | --- | --- | --- | --- | --- | --- | --- | --- | --- | --- | --- | --- | --- | --- | --- | --- | --- | --- |
| 3.12 (≈ 7.5 µM) | 3.12 (≈ 7.5 µM) |  |  |  |  |  |  | Clc1ccc(COC(Cn2ccnc2)c2ccc(Cl)cc2Cl)c(Cl)c1 (stereo not drawn) [MICONAZOLE] |  |  |  |  |  |  |  |  |  |  |  |  |  |
| 50 (≈ 99.2 µM) | ≥ 200 | 50 (≈ 99.2 µM) | 100 (≈ 198 µM) | ≥ 200 | 100 (≈ 198 µM) | ≥ 200 | ≥ 200 | Sc1nnc(COC(Cn2nnnc2Cc2ccccc2)c2ccc(Cl)cc2)n1-c1ccccc1 (stereo not drawn) | inactive | inactive | inactive | inactive | ≥ 14 | ≥ 14 | ≥ 14 | ≥ 14 | ≥ 14 | ≥ 14 | ≥ 14 | ≥ 14 | Activity (Mus musculus [17]): 0%; Activity (Mus musculus [18]): 33% |
| 25 (≈ 46.4 µM) | ≥ 200 | 25 (≈ 46.4 µM) | 50 (≈ 92.9 µM) | 100 (≈ 186 µM) | 50 (≈ 92.9 µM) | ≥ 200 | ≥ 200 | Sc1nnc(COC(Cn2nnnc2Cc2ccccc2)c2ccc(Cl)cc2)n1-c1ccc(Cl)cc1 (stereo not drawn) | inactive | inactive | inactive | inactive | ≥ 14 | ≥ 14 | ≥ 14 | ≥ 14 | ≥ 14 | ≥ 14 | ≥ 14 | ≥ 14 |  |
